SMILES strings stand for the structures. pIC50: −log10 of the molar value. “Also recorded” adds a separate entry of the source. Some results are limits rather than exact numbers.

In one series the target is hERG channel (Homo sapiens, UniProt Q12809). Kind of series: hERG channel inhibition, in vitro. The series is classed as biochemical. As to conditions: read-out: hERG IC50.
Series [1] in a line: Comparative 14-day repeated-dose toxicity study with BAY964. Format: in vivo, male ICR mice. As to conditions: for exposure multiple: reference not defined. A digest of the protocol: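 Male ICR mice were dosed orally once daily for 14 days under GLP. Prodrug arm: 30, 100 or 300 mg/kg in 0.1% kolliphor EL (vehicle n=6; dose groups 6 main + 3 TK). Comparator arm: 30-1000 mg/kg, with 30 mg/kg given only as single-dose TK. Endpoints were clinical signs, body weight, food/water intake, haematology, serum chemistry, organ weights and H&E histopathology. TK was sampled on days 1 and 14.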

Sequence of hERG channel (Q12809 whole entry): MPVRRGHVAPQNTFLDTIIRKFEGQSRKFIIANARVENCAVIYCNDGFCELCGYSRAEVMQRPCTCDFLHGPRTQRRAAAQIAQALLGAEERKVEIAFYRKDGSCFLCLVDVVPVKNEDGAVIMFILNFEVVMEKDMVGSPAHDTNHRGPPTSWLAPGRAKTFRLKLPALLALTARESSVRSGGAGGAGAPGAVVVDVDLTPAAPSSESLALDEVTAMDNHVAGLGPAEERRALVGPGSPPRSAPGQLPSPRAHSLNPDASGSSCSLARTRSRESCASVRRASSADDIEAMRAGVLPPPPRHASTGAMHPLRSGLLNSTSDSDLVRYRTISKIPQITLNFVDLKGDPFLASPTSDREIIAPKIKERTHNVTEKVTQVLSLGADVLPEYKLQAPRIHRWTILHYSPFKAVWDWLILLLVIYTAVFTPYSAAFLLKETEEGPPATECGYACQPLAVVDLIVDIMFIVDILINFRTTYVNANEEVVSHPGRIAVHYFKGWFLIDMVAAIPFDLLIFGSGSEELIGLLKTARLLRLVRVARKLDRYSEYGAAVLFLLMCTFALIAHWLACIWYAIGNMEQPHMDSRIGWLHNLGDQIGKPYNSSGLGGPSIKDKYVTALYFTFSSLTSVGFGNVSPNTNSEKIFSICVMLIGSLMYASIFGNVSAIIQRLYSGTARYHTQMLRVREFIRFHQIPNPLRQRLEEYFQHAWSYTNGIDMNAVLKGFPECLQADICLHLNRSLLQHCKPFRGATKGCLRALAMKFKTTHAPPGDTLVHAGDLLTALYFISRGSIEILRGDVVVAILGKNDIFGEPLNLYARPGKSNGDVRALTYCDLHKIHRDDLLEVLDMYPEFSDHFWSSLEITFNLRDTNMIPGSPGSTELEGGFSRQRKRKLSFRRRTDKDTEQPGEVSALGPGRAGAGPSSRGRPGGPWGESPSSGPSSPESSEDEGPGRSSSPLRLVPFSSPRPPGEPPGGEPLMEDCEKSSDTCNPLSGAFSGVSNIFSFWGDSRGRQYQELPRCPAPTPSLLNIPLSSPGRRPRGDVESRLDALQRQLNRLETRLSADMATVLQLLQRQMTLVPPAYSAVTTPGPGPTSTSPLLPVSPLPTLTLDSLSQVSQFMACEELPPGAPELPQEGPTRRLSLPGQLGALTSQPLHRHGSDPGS

For `C[C@@H](CO)NC(=O)c1cc(-c2ccc(Cl)cc2)nn(-c2cnn(C)c2)c1=O` [BAY964], the pIC50 – broadly, the negative decadic logarithm of the IC50, by convention in mol/L – on hERG channel is under 5.00. Also, the toxicological findings entry was “MCHC ↓, TG ↓, liver, spleen” in series [1] (100 mg/kg, 14 days); “liver, spleen; hematological changes” in series [1] (300 mg/kg, 14 days); “gastrointestinal, liver, spleen, kidney lesions” in series [1] (1000 mg/kg, 14 days). Further, the exposure multiple is 1.9 × in series [1] (100 mg/kg), 3.6 × in series [1] (300 mg/kg) and 7.0 × in series [1] (1000 mg/kg). The Target organ entry in series [1] (100-1000 mg/kg, 14 days) is “liver, spleen, gastrointestinal tract, and kidney; also recorded: Liver, spleen, GI tract, kidney”.

For the origin of these results see paper PMC12782866 (Biomolecules & Therapeutics, 2025).
